Active and inactive are the calls of the source. No cut-off for these calls is given here.
How the values were obtained:
MC3T3-E1 [1] = test: Induction of osteoblast differentiation in mouse MC3T3-E1 cells co-cultured with C57BL/6 mouse bone marrow macrophages assessed as activation of ALP production at 10 uM measured on day 21 relative to control; assay type: functional
Summary of the method: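 MC3T3-E1 cells were cocultured with C57BL/6 BMM in differentiation factors for both cell types, with 10 μM compound, and grown for 21 d. ALP production was measured at 7, 14 and 21 d after coculture induction, relative to untreated cells.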

[2] = Cytotoxicity against human ASC cells after 24 hrs by MTT assay; assay type: cell-based; details: read-out: LD50
Summary of the method: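 Human adipose-derived mesenchymal stem cells were grown in CB-ADMSC-GM medium at 37 °C under 5% CO2. Cell growth and survival were measured by MTT assay and reported as LD50.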

BMDM [3] = test: Inhibition of M-CSF/RANKL-induced osteoclast differentiation in C57BL/6 mouse bone marrow macrophages co-cultured with mouse MC3T3-E1 at 10 uM measured on day 14; assay type: functional, cell-based
BMDM [4] = test: Inhibition of M-CSF/RANKL-induced osteoclast differentiation in C57BL/6 mouse bone marrow macrophages co-cultured with mouse MC3T3-E1 at 10 uM measured on day 21; assay type: functional, cell-based
B16-F10 = test: Antiproliferative activity against mouse B16F10 cells after 24 hrs by MTT assay; assay type: functional; details: B16-F10, 24 h, read-out: LD50 (the source's name)
Summary of the method: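 Cells were maintained in DMEM at 37 °C under 5% CO2. Growth and survival were estimated by MTT assay, and the value is reported as LD50.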

[5] = Inhibition of M-CSF/RANKL-induced osteoclast differentiation in C57BL/6 mouse bone marrow macrophage assessed as reduction in multinucleated TRAP+ cells at 10 uM incubated for 6 days with fresh media replacement on day 3 and measured on day 6 by TRAP staining-based microscopic analysis relative to control; assay type: functional; details: C57BL/6, BMDM
Summary of the method: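 BMM came from femur and tibia marrow of 5–8-week-old male C57BL/6 mice and were purified over lymphocyte separation medium. Cells, 1 × 10^5 per well, were grown in α-MEM/10% FBS with M-CSF (60 ng/mL) and RANKL (150 ng/mL) for 6 d, medium changed day 3. Compound range was 0.01−100 μM. TRAP+ multinucleated cells were counted on day 6.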

MC3T3-E1 [6] = test: Induction of osteoblast differentiation in ascorbic acid/beta-glycerophosphate-induced mouse MC3T3-E1 cells assessed as increase in RUNX2 expression at 50 uM after 7 days by Western blot analysis relative to control; assay type: functional
Summary of the method: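 MC3T3-E1 cells were induced with osteoblast differentiation factors, with or without 50 μM compound, for 21 d. Cells were harvested at 7, 14 and 21 d and RUNX2 was quantified by Western blot against untreated differentiated cells. The negative control lacked differentiation factors. Values are mean ± SD of three independent experiments.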

BMDM [7] = test: Inhibition of RANKL-induced osteoclastogenesis in C57BL/6 mouse bone marrow macrophages assessed as effect on NFkappaB expression at 10 uM measured over 5 days by Western blot analysis; assay type: functional, cell-based
Summary of the method: (§1)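 C57BL/6 BMM were grown with M-CSF plus RANKL over the course of osteoclastogenesis, treated at 0.5 or 10 μM. NF-κB and NFATc1 were followed by Western blot. The negative control was M-CSF only.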

[8] = Inhibition of M-CSF/RANKL-induced osteoclast differentiation in C57BL/6 mouse bone marrow macrophage assessed as reduction in bone resorption at 7.8 uM treated for 3 days starting from 6 days post M-CSF/RANKL-stimulation by europium-conjugated collagen based time-resolved fluorescence assay relative to control; assay type: functional, BMDM; set-up: scale not given: the % may be the effect or the level left
Summary of the method: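 Mature multinucleated osteoclasts differentiated from C57BL/6 BMM were exposed to compound for 3 d in a bone resorption assay. Resorption was compared with untreated mature osteoclasts.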

BMDM [9] = test: Inhibition of M-CSF/RANKL-induced osteoclast differentiation in C57BL/6 mouse bone marrow macrophages co-cultured with mouse MC3T3-E1 at 10 uM measured on day 7; assay type: functional, cell-based
MC3T3-E1 [10] = test: Induction of osteoblast differentiation in mouse MC3T3-E1 cells assessed as increase in osteocalcin expression at 50 uM after 14 days by Western blot analysis relative to control; assay type: functional
Summary of the method: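 MC3T3-E1 cells were differentiated with osteoblast differentiation factors, with or without 50 μM compound, for 21 d. The negative control lacked differentiation factors. Osteocalcin in culture medium was measured by Western blot at 7, 14 and 21 d. Values are mean ± SD of three independent experiments.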

MC3T3-E1 [11] = test: Induction of osteoblast differentiation in ascorbic acid/beta-glycerophosphate-induced mouse MC3T3-E1 cells co-cultured with C57BL/6 mouse bone marrow macrophages assessed as increase in osteocalcin expression at 10 uM measured on day 14 by Western blot analysis; assay type: functional, cell-based
Summary of the method: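 MC3T3-E1 and C57BL/6 BMM cocultures were given osteoblast plus osteoclast differentiation factors, with or without 10 μM compound, for 21 d. The negative control had M-CSF only. Osteocalcin in culture medium was quantified by Western blot at 7, 14 and 21 d.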

Mus musculus [12] = test: Antiosteoporotic activity in ddY mouse model of OVX-induced osteoporosis assessed as reduction in trabecular separation in femur bone at 1 mg/kg, po administered once daily via gavage for 4 weeks by microcomputed tomographic analysis; assay type: functional, organism-based
Summary of the method: (§2)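 Female ddY mice were ovariectomized. Oral gavage began 1 week after surgery and ran once daily for 28 d. Vehicle was 300 μL PBS containing 0.5% (v/v) DMSO, also given to sham and OVX controls. Mice were then euthanized and femur and tibia fixed for CT imaging. Values are mean ± SD of four mice.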

BMDM [13] = test: Effect on NFkappaB expression in M-CSF induced C57BL/6 mouse bone marrow macrophages at 0.5 uM measured over 5 days by Western blot analysis; assay type: functional, cell-based
Summary of the method: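 C57BL/6 BMM were proliferated with M-CSF alone without RANKL and treated at 0.5 or 10 μM. NF-κB expression was followed over time by Western blot.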

Mus musculus [14] = test: Antiosteoporotic activity in ddY mouse model of OVX-induced osteoporosis assessed as increase in trabecular number in femur bone at 1 mg/kg, po administered once daily via gavage for 4 weeks by microcomputed tomographic analysis; assay type: functional, organism-based; summary of the method: as §2
[15] = Toxicity in ddY mouse model of OVX-induced osteoporosis assessed as increase in body weight at 1 mg/kg, po administered once daily via gavage for 4 weeks measured 5 weeks post OVX-challenge; assay type: organism-based; details: in vivo, 840 h
Summary of the method: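 Dosing of ddY mice began one week after ovariectomy: compound in 300 μL of 0.5% (v/v) DMSO-containing PBS by gavage once daily for 28 d. OVX and sham controls received vehicle. Body weight was compared with sham control 5 weeks after OVX.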

Mus musculus [16] = test: Antiosteoporotic activity in ddY mouse model of OVX-induced osteoporosis assessed as increase in femur bone mineral density at 1 mg/kg, po administered once daily via gavage for 4 weeks by microcomputed tomographic analysis; assay type: functional, organism-based; summary of the method: as §2
Mus musculus [17] = test: Antiosteoporotic activity in ddY mouse model of OVX-induced osteoporosis assessed as increase in new bone volume in femur bone at 1 mg/kg, po administered once daily via gavage for 4 weeks by microcomputed tomographic analysis; assay type: functional, organism-based; summary of the method: as §2
BMDM [18] = test: Inhibition of RANKL-induced osteoclastogenesis in C57BL/6 mouse bone marrow macrophages assessed as increase in NFkappaB expression at 0.5 uM measured over 5 days by Western blot analysis; assay type: functional, cell-based; summary of the method: as §1
BMDM [19] = test: Inhibition of RANKL-induced osteoclastogenesis in C57BL/6 mouse bone marrow macrophages assessed as reduction in NFATc1 expression at 0.5 uM measured over 5 days by Western blot analysis; assay type: functional, cell-based; summary of the method: as §1

Structure (SMILES) | Activity (MC3T3-E1 [1]) | CC50 at 24 h [2] | inhibition (BMDM [3]) | inhibition (BMDM [4]) | CC50 (B16-F10) | inhibition at 10 µM [5] | fold change (FC) (MC3T3-E1 [6]) | inhibition (BMDM [7]) | Activity [8] | inhibition (BMDM [9]) | fold change (FC) (MC3T3-E1 [10]) | Activity (MC3T3-E1 [11]) | Activity (Mus musculus [12]) | Activity (BMDM [13]) | Activity (Mus musculus [14]) | Activity [15] | Activity (Mus musculus [16]) | Activity (Mus musculus [17]) | inhibition (BMDM [18]) | inhibition (BMDM [19])
CC(=O)/C=C/c1ccc(O)c(O)c1 | 100% | 2800 µM | Active | Active | 65 µM | 100% | 1.7 | inactive | <=59% | Active | 4.1 | Active |  |  |  |  |  |  |  | 
COc1ccc(/C=C/C(C)=O)cc1O |  |  |  |  |  |  |  |  |  |  |  |  | Active | inactive | Active | Toxic | Active | Active | Active | Active
